This note sets out measurements from ChEMBL document CHEMBL1781937, “Antioxydant activity of β-carboline derivatives in the LDL oxidation model” (2011).

Test [1] can be described thus: Antioxidant activity against copper-induced LDL-oxidation assessed as length of lag phase of oxidative procedure of LDL at 0.1 to 10 uM measured every 10 mins for 8 hrs by spectrophotometry relative to 5 uM of copper. Format: functional. A digest of the protocol:
(§1)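 Copper oxidation of LDL: LDL isolated by NaBr density ultracentrifugation (1.019–1.063 g/mL) and dialysed in 0.01 M PBS pH 7.4 under N2 at 4 °C. 20 µL of 16.6 µM CuSO4 is added to 160 µL LDL (125 µg protein/mL) with compound (0.1–10 µM) or PBS at 30 °C. A234 is read every 10 min for 8 h. R is the compound lag phase divided by the control lag phase.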

Test [2] is described as follows: Antioxidant activity in BAEC assessed as protection against air-oxidized LDL-induced cell death at 10 uM pretreated for 24 hrs before air-oxidized LDL challenge measured after 16 hrs by lactate dehydrogenase release assay (reference value: 22.76 +/- 1.53 %). Format: functional, Bos taurus.
A short description of test [3]: Antioxidant activity against CuSO4-induced LDL-oxidation assessed as increase in lag phase of conjugated diene formation by 1.5 times measured every 10 mins for 8 hrs by spectrophotometry analysis.
Test [4] in a line: Antioxidant activity against APPH-induced LDL-oxidation assessed as length of lag phase of oxidative procedure of LDL at 0.1 to 10 uM measured every 10 mins for 8 hrs by spectrophotometry relative to 1 uM of APPH. The test is classed as functional. The method, boiled down: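 AAPH oxidation of LDL: LDL isolated by NaBr density ultracentrifugation (1.019–1.063 g/mL) and dialysed in 0.01 M PBS pH 7.4 under N2 at 4 °C. 160 µL LDL (125 µg protein/mL) is mixed with 20 µL of 2 mM AAPH and compound (0.1–10 µM) at 30 °C. Conjugated dienes are read at 234 nm every 10 min for 8 h. R is the lag phase with compound divided by the control lag phase.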

A short description of test [5]: Antioxidant activity against copper-induced LDL-oxidation assessed as length of lag phase of oxidative procedure of LDL at 0.1 to 10 uM measured every 10 mins for 8 hrs by spectrophotometry relative to 1 uM of copper. Format: functional. The method, boiled down:
as §1

For the compound `CCCN1CCc2c([nH]c3ccc(CC)cc23)C1c1cc(C(C)(C)C)c(O)c(C(C)(C)C)c1` (stereo not drawn), the results for the Activity in test [1], in test [2] and in test [4] were > 5, 13.21% and 2.6, respectively. Further, the ED50 in test [3] was < 0.1 µM. Besides, the Ratio in test [5] was found to be 2.7.
In the case of `CCCN1CCc2c([nH]c3ccc(CC)cc23)C1c1ccccc1OC` (stereo not drawn), the Activity in test [1] was 1.6. Besides, the ED50 in test [3] was determined as 4 µM. For the same compound, the Ratio in test [5] is 1.
On to `CCc1ccc2[nH]c3c(c2c1)CCNC3c1ccc(OCc2ccccc2)c(OCc2ccccc2)c1` (stereo not drawn), for which the Activity turned out to be 1.4 in test [1] and 1 in test [4]. Also, the ED50 in test [3] was 7 µM. In addition, the Ratio in test [5] turned out to be 1.
As for `CCCN1CCc2c([nH]c3ccc(CC)cc23)C1c1ccc(OCc2ccccc2)c(OCc2ccccc2)c1` (stereo not drawn), the Activity in test [1] is 1.8. Further, the ED50 in test [3] was determined as 3 µM. Besides, in test [5], the Ratio is 1.3.
As for `CCCCCN1CCc2c([nH]c3ccc(CC)cc23)C1c1cccc(OC)c1` (stereo not drawn), the Activity in test [1] is 1.2. For the same compound, the ED50 in test [3] stood at 9 µM. Moreover, the Ratio in test [5] worked out at 1.
Consider `CCCN1CCc2c([nH]c3ccc(CC)cc23)C1c1cccc(O)c1` (stereo not drawn), for which the Activity is > 5 in test [1], 13.2% in test [2] and 2.7 in test [4]. Further, the ED50 in test [3] is < 0.1 µM. Moreover, the Ratio in test [5] is 2.8.
For `CCCN1CCc2c([nH]c3ccc(OCc4ccccc4)cc23)C1c1cccc(OC)c1` (stereo not drawn) the same measures were 4.4, 13.22%, 2.4, 0.1 µM and 2.4.
The matching figures for `CCc1ccc2[nH]c3c(c2c1)CCNC3c1ccc(O)c(O)c1` (stereo not drawn): > 5, 13.3%, 2.6, < 0.1 µM and 2.8.
For the compound `CCc1ccc2[nH]c3c(c2c1)CCNC3c1ccc(OC)c(OC)c1OC` (stereo not drawn), the Activity in test [1] stood at 1.2. Moreover, in test [3], the ED50 is 9 µM. Moreover, the Ratio in test [5] was determined as 1.
The matching figures for `CCCN1CCc2c([nH]c3ccc(CC)cc23)C1c1ccc(OC)c(OC)c1` (stereo not drawn): 1.8, 2 µM and 1.1.
For `CCc1ccc2[nH]c3c(c2c1)CCNC3c1ccccc1OC` (stereo not drawn) the same measures were 1.4, 7 µM and 1.2.
The matching figures for `CCc1ccc2[nH]c3c(c2c1)CCNC3c1ccc2c(c1)OCCO2` (stereo not drawn): 1.1, 10 µM and 1.
`CCc1ccc2[nH]c3c(c2c1)CCNC3c1cccc(OCc2ccccc2)c1` (stereo not drawn): the Activity in test [1] was 1.4; in test [2] it was 13.29%; in test [4], 1. The ED50 in test [3] amounted to 7 µM. The Ratio in test [5] was determined as 1.
On to `CCCN1CCc2c([nH]c3ccc(CC)cc23)C1c1cc(OC)c(OC)c(OC)c1` (stereo not drawn), for which, in test [1], the Activity stood at 1.8. In addition, the ED50 in test [3] stood at 2 µM. Also, the Ratio in test [5] is 1.2.
As for `CCCN1CCc2c([nH]c3ccc(CC)cc23)C1c1cccc(OC)c1` (stereo not drawn), the Activity in test [1] stood at 1.6; in test [2] it was 15.32%. Also, the ED50 in test [3] was 4 µM. For the same compound, in test [5], the Ratio is 1.2.
As to `CCc1ccc2[nH]c3c(c2c1)CCNC3c1cccc(O)c1` (stereo not drawn), the Activity in test [1] was > 5; in test [2], 13.31%; in test [4] it was 2.6. Also, the ED50 in test [3] was < 0.1 µM. Further, the Ratio in test [5] was determined as 2.7.
As to `CCc1ccc2[nH]c3c(c2c1)CCNC3c1ccc(OC)c(OC)c1` (stereo not drawn), the Activity in test [1] amounted to 1.1. Besides, the ED50 in test [3] was 10 µM. Moreover, the Ratio in test [5] was determined as 1.
On to `CCc1ccc2[nH]c3c(c2c1)CCN(C(=O)OCc1ccccc1)C3c1ccc(OCc2ccccc2)c(OCc2ccccc2)c1` (stereo not drawn), for which the Activity in test [1] amounted to 1.3. Besides, in test [3], the ED50 came out at 8 µM. Besides, the Ratio in test [5] was found to be 1.1.
The matching figures for `CCc1ccc2[nH]c3c(c2c1)CCN(C)C3c1cccc(OC)c1` (stereo not drawn): 1.9, 1 µM and 1.
The matching figures for `COc1cccc(C2NCCc3c2[nH]c2ccc(OCc4ccccc4)cc32)c1` (stereo not drawn): 1.5, 5 µM and 1.1.
For `CCc1ccc2[nH]c3c(c2c1)CCNC3c1cccc(OC)c1` (stereo not drawn) the same measures were 1.2, 9 µM and 1.1.
Consider `CCCN1CCc2c([nH]c3ccc(CC)cc23)C1c1cccc(OCc2ccccc2)c1` (stereo not drawn), for which the Activity in test [1] is 4.2; in test [2] it was 13.42%; in test [4], 2.3. Further, the ED50 in test [3] was determined as 0.1 µM. Moreover, the Ratio in test [5] was 2.2.
Turning to `CCCN1CCc2c([nH]c3ccc(CC)cc23)C1c1ccc(OC)cc1` (stereo not drawn), the Activity in test [1] worked out at 1.7. The ED50 in test [3] worked out at 3 µM. For the same compound, the Ratio in test [5] was 1.
The matching figures for `CCCN1CCc2c([nH]c3ccc(CC)cc23)C1c1ccc2c(c1)OCCO2` (stereo not drawn): 1.2, 9 µM and 1.
For `CCCN1CCc2c([nH]c3ccc(O)cc23)C1c1cccc(OC)c1` (stereo not drawn), the Activity in test [1] came to 3.2; in test [2], 14.02%; in test [4] it was 2.1. Moreover, in test [3], the ED50 was determined as 0.2 µM. Further, the Ratio in test [5] amounted to 1.9.
As to `CCCCCCCCCN1CCc2c([nH]c3ccc(CC)cc23)C1c1cccc(OC)c1` (stereo not drawn), the Activity in test [1] worked out at 1.2. Further, the ED50 in test [3] amounted to 9 µM. Besides, the Ratio in test [5] came to 1.
For the compound `CCCN1CCc2c([nH]c3ccc(CC)cc23)C1c1ccc(O)c(O)c1` (stereo not drawn), the Activity was > 5 in test [1], 13.19% in test [2] and 2.7 in test [4]. The ED50 in test [3] is < 0.1 µM. Besides, in test [5], the Ratio came to 2.7.
For the compound `CCc1ccc2[nH]c3c(c2c1)CCNC3c1cc(C(C)(C)C)c(O)c(C(C)(C)C)c1` (stereo not drawn), the Activity in test [1] was > 5; in test [2], 13.26%; in test [4] it was 2.7. Further, the ED50 in test [3] was < 0.1 µM. Moreover, the Ratio in test [5] amounted to 2.8.
Regarding `CCC(=O)N1CCc2c([nH]c3ccc(CC)cc23)C1c1cccc(OC)c1` (stereo not drawn), in test [1], the Activity was determined as 1.2. For the same compound, the ED50 in test [3] was determined as 9 µM. Moreover, the Ratio in test [5] was 1.
With `CCc1ccc2[nH]c3c(c2c1)CCNC3c1ccc(OC)cc1` (stereo not drawn), the Activity in test [1] came to 1.2. Further, the ED50 in test [3] came to 9 µM. Moreover, the Ratio in test [5] worked out at 1.
In the case of `CCc1ccc2[nH]c3c(c2c1)CCNC3c1cc(OC)c(OC)c(OC)c1` (stereo not drawn), in test [1], the Activity worked out at 1.1. Moreover, the ED50 in test [3] was determined as 10 µM. The Ratio in test [5] came out at 1.
The matching figures for `CCc1ccc2[nH]c3c(c2c1)CCN(C(=O)OCc1ccccc1)C3c1cccc(OCc2ccccc2)c1` (stereo not drawn): 1, 10 µM and 1.
